Measurements published in ChEMBL document CHEMBL4513216, “Probing the Open Global Health Chemical Diversity Library for Multistage-Active Starting Points for Next-Generation Antimalarials” (ACS Infect Dis, 2020).

Assay: Toxicity liver stage against HepG2, at 10uM
Assay type: cell-based
Parameters: test concentration 10 uM, cell line HepG2-A16-CD81EGFP
Details: human, HepG2-A16-CD81EGFP cells; read-out: INHIBITION
Method in brief: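 Uninfected HepG2-A16-CD81EGFP cells, 3 × 10^3 per well, 1536-well, plated on prespotted compound at 10 μM final, parasite-free screening media added to match infected plates; puromycin 10 μM positive, DMSO 0.5% negative; run in parallel with 48 h PbLuc assay at 37 °C, 5% CO2; viability by CellTiter-Glo luminescence, normalized to controls.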

Structure (SMILES) | cytotoxicity at 10 µM
Cc1nc(-c2ccc(S(=O)(=O)N3CCC4(CC3)OCCO4)cc2)co1 | 1.69%
CC(=O)N1N=C(c2ccco2)OC1C(=O)NCCc1ccc(O)cc1 (stereo not drawn) | -1.19%
Cc1cc(C)nc(N2CCC(C(=O)Nc3ncc[nH]3)CC2)n1 | 4.47%
CCOc1ccc(NC(=O)Nc2cc(N3CCCCC3)ncn2)cc1 | 2.21%
CN(C)C(=O)CN1C[C@H]2CCN(C(=O)C3CCCO3)CC[C@H]2S1(=O)=O (stereo partly drawn) | 20.6%
c1cc(CN2C[C@@H]3OCCN(CC4CCCO4)[C@@H]3C2)co1 (stereo partly drawn) | 4.8%
Cc1ccc(C(=O)N2C[C@@H]3CN(S(C)(=O)=O)CCO[C@@H]3C2)s1 | -4.75%
CC(C)NC(=O)N1CCC2(CC(=O)N(c3ccsc3)C2)C1 (stereo not drawn) | -7.99%
O=C(NCC1CC1)C1CN(C(=O)Cc2cccs2)CC12CCOCC2 (stereo not drawn) | 4.76%
COCCC(=O)N1CCC2(CCCN2Cc2cccc(Cl)c2)C1 (stereo not drawn) | 10.6%
COc1cccc(CNc2c(C)cnc3c2c(=O)n(C)c(=O)n3C)c1 | 21.1%
C[C@H]1CN(Cc2cnn(C)c2)C[C@@]12CCN(Cc1cccnc1)C2=O | 8.99%
CC(=O)N1CCC2(CC1)CC[C@@]1(C(=O)N(C)C)CN(S(C)(=O)=O)C[C@@H]21 | -1.56%
Cn1c(=O)n(C)c2nc(Cl)c(CC(=O)c3ccc(F)cc3)n2c1=O | 6.28%
Cc1noc(C2CCCN(C(=O)c3cc(-c4ccccc4)on3)C2)n1 (stereo not drawn) | -7.14%
Cc1noc(C)c1-c1nc(C2CCCN(C(=O)C(C)C)C2)ccc1CO (stereo not drawn) | 0.983%
CC(C)CC(NC(=O)c1ccco1)c1nc2cccnc2n1C (stereo not drawn) | 6.08%
CC(=O)N1CCCC1c1nc(C)cc(-c2ccc(F)cc2)n1 (stereo not drawn) | 9.88%
COc1ccc(CN(C)CC2(O)CCN(C(=O)c3cccn3C)C2)cc1 (stereo not drawn) | 5.4%
Cc1nn(C)c(C)c1CC(=O)NCC1(C(N)=O)CCOCC1 | 0.63%
CCN1CCN(C(=O)C2CCOC2)c2ccccc21 (stereo not drawn) | 2.54%
c1ccc2oc(N3CCC(c4nncn4C4CC4)CC3)nc2c1 | 12.7%

Structure (SMILES) | cytotoxicity at 10 µM
Cc1ccc(NCCCNC(=O)NCc2c(C)cc(C)[nH]c2=O)nc1 | -45.2%
CS(=O)(=O)c1ccc2c(c1)N(C(=O)Cc1ccc(F)cc1)CCC2 | 9.95%
CCc1ccc(O)c(C(=O)N2CCN(CC(=O)N(C)C)CC2)c1 | 2.8%
O=S(=O)(Cc1ccccc1)NCC1CCCN(Cc2cccs2)C1 (stereo not drawn) | 3.3%
CC(C)c1cc(C(=O)N2CCCN(Cc3ccccc3)CC2)n[nH]1 | -5.41%
CCC(C)(CC)NC(=O)COc1nn(C)c2nc(C)cc(C)c12 | -6.17%
CNC(=O)Cc1coc(-c2ccc(F)cc2)n1 | -4.15%
Cc1cc(CN(Cc2cccnc2)CC2CCCO2)on1 (stereo not drawn) | -7.03%
Cc1nc(C)c(CC(=O)NCc2cccnc2OC2CCCC2)c(=O)[nH]1 | -5.87%
CCC(NCc1ncc[nH]1)c1nc(C(F)(F)F)cs1 (stereo not drawn) | 8.02%
COC(=O)CN1CCSC(c2ccccc2)C1 (stereo not drawn) | 17.8%
COc1ccc(C(=O)NCCCNc2ncccn2)cc1F | -10.5%
N#CCCN(Cc1cccnc1)C(=O)Cc1ccc(-n2cnnn2)cc1 | 2.32%
CSc1ccc(C)c(C(=O)Nc2c(C(N)=O)n[nH]c2C)c1 | 3.36%
Cc1cccc2c1NC1(CCOCC1)NC2=O | -49.6%
CC(c1ncc(-c2ccccc2)o1)N1CCN(C(=O)N(C)C)CC1 (stereo not drawn) | -12.1%
CC(C)C(C)(C#N)NC(=O)Cn1cc(-c2ccccc2)cn1 (stereo not drawn) | 8.34%
Cc1ccc2cc(C(=O)N3CCCN(C)CC3)ccc2n1 | -54.3%
CN(C)C(=O)CN1CCc2ncnc(C3CC3)c2CC1 | -94.1%
Cn1cc(C2COC3(CCN(C(=O)Cc4ccccc4)CC3)C2)cn1 (stereo not drawn) | -108%
CN1CC[C@]2(CN(S(C)(=O)=O)C[C@H]2c2ccccc2)C1=O | -120%
CCOCc1cnc2n1CCN(C(=O)c1ccoc1C)C2C (stereo not drawn) | -98.3%

Structure (SMILES) | cytotoxicity at 10 µM
CC(=O)N1CC[C@@H]2CN(C(=O)c3ccco3)CCO[C@@H]2C1 | 2.93%
CC(=O)N1CCn2c(C(=O)N(C)C)cnc2C1 | 1.54%
c1cnc(OCc2nnc3n2CCN(CC2CC2)C3)nc1 | -1.93%
O=C1CC(c2ccncc2)C2(CCN(CCO)CC2)N1 (stereo not drawn) | -3.4%
CCn1ncc2c1NC(=O)CC2c1cnc(NCc2ccccc2)nc1 (stereo not drawn) | -6.27%
OC(c1cccs1)C1CCN(c2ncccn2)CC1 (stereo not drawn) | -52.5%
Cc1nc2c(c(=O)[nH]1)CN(C(=O)CCC1CCCN(C)C1)C2 (stereo not drawn) | -7.76%
O=C([C@@H]1CCCO1)N1CCC(Cn2cc(-c3ccsc3)nn2)CC1 | 3.43%
CCn1nc(C)c(NC(=O)CN2CCC(c3ccccc3Cl)C2)c1C (stereo not drawn) | -7.58%
O=C1CCC2(CCN(c3cccc(C(F)(F)F)n3)CC2)CN1CCO | -18.2%
CN1CCc2[nH]nc(C(=O)N3CCCC4(CN(C)C(=O)O4)C3)c2C1 (stereo not drawn) | -53.6%
CCN(C)C(=O)c1cccc(S(=O)(=O)NCCc2csc(N)n2)c1 | -45.2%
O=C(NC1CCCCC1)[C@H]1CNC[C@@H](COc2cccnc2)C1 | -8.98%
COc1ccccc1N1CCN(C(=O)CCCS(N)(=O)=O)C(C)C1 (stereo not drawn) | 6.15%
O=C(NCCc1ccccc1)c1cccc(S(=O)(=O)NC2CCOC2)c1 (stereo not drawn) | 3.52%
Cc1cccnc1NCCNC(=O)C1CCN(Cc2ccco2)CC1 | -2.51%
CNS(=O)(=O)c1ccc(CN2CCCN(c3ccccc3)CC2)cc1 | 10.9%
Cc1nc(O)cc(C2CCCN(Cc3c(Cl)cncc3Cl)C2)n1 (stereo not drawn) | -5.4%
CC(C)OC(=O)N1CCC(Cc2cccc(C(N)=O)c2)C1 (stereo not drawn) | 7.56%
CCOC(=O)c1coc(N2CCN(Cc3cccc(OC)c3)C(=O)C2)n1 | -1.83%
CC(C)[C@@H]1CN(C(=O)CN(C)Cc2ccccc2)C[C@H]1C(=O)O | -3.99%
CC(C(=O)N1CCn2cncc2C1)N1CCCC1 (stereo not drawn) | 6.38%

Structure (SMILES) | cytotoxicity at 10 µM
c1coc(-c2nc3c(c(NCc4n[nH]c5c4CCC5)n2)CCNCC3)c1 | -3.36%
CCc1[nH]c2c(CNC(=O)C3CCS(=O)(=O)CC3)cc(C)cc2c1C | 1.87%
COc1cccc2c1OCC(C(=O)NCc1c(C)noc1C)C2 (stereo not drawn) | -15.5%
Cc1ccc(CN2CCC(n3cc(C(O)c4ccccc4)nn3)CC2)o1 (stereo not drawn) | 2.11%
CCC(Nc1nc(C(C)C)nc2c1cnn2C)c1ccncc1 (stereo not drawn) | -48%
CCOCCC(=O)N1CCCC(c2ncc[nH]2)C1 (stereo not drawn) | -9.43%
O=C(CCc1ccccc1)C1CCCN(C(=O)c2ncc(F)cc2F)C1 (stereo not drawn) | -17.4%
N#CC1CCCN(c2nc(-c3ccccc3)nc3c2CCNCC3)C1 (stereo not drawn) | -0.468%
Cc1nn(CC(C)C)c(N(C)C)c1CNCc1ccc2c(c1)OCO2 | -1.05%
CCN(c1ccc(C(=O)N2CCCC2c2cnn(C)c2)cn1)C(C)C (stereo not drawn) | -0.607%
CNC(=O)NC(=O)CN1CCN(c2ccc(C(=O)OC)cc2)CC1C (stereo not drawn) | -1.98%
CCCc1nc(CNCC2CCCN2c2cccnn2)cs1 (stereo not drawn) | -7.07%
CC(C(=O)N1CCCN(Cc2cnn(C)c2)CC1)n1ccnc1 (stereo not drawn) | -13.8%
COCC(c1cccc(C(F)(F)F)c1)N(C)C(=O)c1ccco1 (stereo not drawn) | -9.07%
Cc1cc(C)c(CNC(=O)NC(C)c2ccc3c(c2)CCC3)c(=O)[nH]1 (stereo not drawn) | 27.4%
CCOC(C)C(=O)N1CCCN(Cc2csc(CC)n2)CC1 (stereo not drawn) | -13%
Cc1cnc(CN(C)C2CCN(CCCc3cnn(C)c3)C2)o1 (stereo not drawn) | 2.61%
O=C(CN1CCc2cncnc2C1)Nc1ccc(Cl)cn1 | -3.24%
COc1cc(S(=O)(=O)N2CCc3ccccc32)cc(C(=O)O)c1OC | -7.54%
CCc1cccc(N2CCC(NC(=O)C3CCCO3)CC2)c1 (stereo not drawn) | -14.3%
Cc1nc(C)n(CC2CCCN(CCOc3cccc(F)c3)C2)n1 (stereo not drawn) | -3.18%
N#Cc1ccccc1OCCN1CCCC1Cn1cncn1 (stereo not drawn) | -10.7%

Structure (SMILES) | cytotoxicity at 10 µM
COCCc1noc(CN2CCc3nn(C(C)C)c(=O)cc3C2)n1 | -14.9%
CCOc1cc(C)nc(N2CCN(C(=O)c3ccc[nH]3)CC2)n1 | -4%
Cc1ccc(-n2nnc(C(=O)Nc3cc(C)nn3C)c2C2CC2)cc1 | 0.888%
Cc1cc(CNc2cc(Cl)ccc2OCCS(C)(=O)=O)no1 | -2.27%
CCn1ncc2c1CCCC2NCc1cc(Cl)c(OC)c(OC)c1 (stereo not drawn) | 24.4%
Cc1ccc(C(=O)N2CCCC(C(=O)N3CCCCC3)C2)c(O)c1 (stereo not drawn) | -7.52%
CC(C)(C)C(O)CN1CCN(C(=O)c2cccc3ncccc23)CC1 (stereo not drawn) | 4.67%
Cc1cnccc1-c1cnn(CCNC(=O)c2ccncc2)c1C1CC1 | 6.95%
O=C(CC1CC1)N1CCC2(CC1)CN(Cc1cccnc1)C(=O)CO2 | 3.59%
CNC(=O)N1CCC2(CC1)c1ncc(C)n1CCN2C | 5.22%
CCS(=O)(=O)N1CCC2(C1)C(=O)N(C)CCN2Cc1ccncc1 (stereo not drawn) | -4.78%
CCS(=O)(=O)N1Cc2nnn(C)c2C(COCCN(C)C)C1 (stereo not drawn) | 1.55%
CC(C)CCN1CCc2c(C(=O)N(C)Cc3ccccn3)nn(C)c2C1 | -0.449%
Cc1ccc(C(=O)N2CC3(CCCCC3)c3cc(C(=O)O)ccc32)cn1 | 11.2%
COCCN1CCC2(CC1)CC(N1CCOCC1)c1ccc(C)cc12 (stereo not drawn) | -106%
COc1ccc(CN2C[C@H](N3CCCC3=O)[C@@H]3OCCC[C@@H]32)cc1 | 9.51%
Fc1cnc(N2CCOC3(CCN(Cc4cccs4)CC3)C2)nc1 | 0.73%
O=C(C1=CCCC1)N1C[C@H]2CCC[C@@]2(COCc2ccncc2)C1 | 2.78%
COc1ccc(CN(C)CC(O)COCc2ccccc2Cl)c(OC)c1 (stereo not drawn) | 18.8%
c1ccc(-c2cc(CN3C[C@H]4CC[C@@H](C3)N(CC3CC3)C4)on2)cc1 | -4%
